Results published in PMC8594913 (Nature cancer, 2021).

Assays:
H1507Y mutant DNMT1 = assay: Radioactive SPA, H1507Y DNMT1; format: biochemical, human
[1] = test system: 51 hematologic cancer cell lines; assay: 6-d proliferation, panel of 51 hematologic cancer cell lines; format: cell-based, human
Summary of the method: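 6-d proliferation run by Horizon Discovery on its 2D OncoSignature panel. Compound given as a 10-point, threefold serial dilution, in triplicate. Growth-death index (GDI) runs from −100 (complete cell death) to 100 (no inhibition). Growth IC50 (gIC50) and GDI are reported per line.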

MV4–11 cells [2] = assay: Global DNA methylation; format: cell-based, human; details: MV4–11, day 4
Summary of the method: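 MV4–11 cells plated in 10-cm dishes 24 h before treatment with 0.1% DMSO or compound (8-point, threefold serial dilution). Global 5-methylcytosine was measured, and treated values were normalized to vehicle control.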

SKM-1 xenograft = assay: Subcutaneous SKM-1 xenograft; format: in vivo, mouse
[3] = Peripheral blood cell counts, SKM-1 study; format: in vivo, mouse
Summary of the method: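 SKM-1 xenograft mice. Compound given s.c. twice daily in 10% captisol (pH 4.5–5); reference agent i.p. three times weekly; both at 10 ml kg⁻¹. Blood counts taken at end of dosing (day 28) and after 27 d recovery (day 55), n = 5 per group. One-way ANOVA with Dunnett's test, adjusted P; log₁₀-transformed where variances were unequal.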

MV4–11 xenograft = assay: Subcutaneous MV4–11 xenograft; format: in vivo, mouse
[4] = test system: MV4–11 human systemic AML model; assay: Disseminated MV4–11 AML model, survival; format: in vivo, mouse; details: 30 d of dosing
[5] = test system: AML cells (MV4–11, GDM-1, SKM-1); assay: Western blotting; format: cell-based, human
Summary of the method: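 Cells plated in 15-cm dishes 24 h before treatment with 0.1% DMSO or compound (6-point, fivefold serial dilution); GDM-1 cells were treated 2 d at 3.2–10,000 nM. Blots probed with IRDye secondary antibodies and imaged on a LI-COR Odyssey. Total H2AX (and vinculin for GDM-1) served as loading controls.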

MV4–11 cells [6] = assay: Cell growth–death assay, MV4–11; format: cell-based, human
DNMT1 [7] = details: cited from earlier work
DNMT3A = details: cited from earlier work
DNMT1 [8] = molecular target: T1, DNMT1 (Homo sapiens, UniProt P26358); assay: Reversibility by rapid dilution; format: biochemical; details: 100-fold rapid dilution
Summary of the method: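 DNMT1 preincubated 20 min with compound, then the complex was diluted 100-fold by adding substrates. Activity recovery was followed over 70 min by quenching at time points after dilution. Data were fit to a fixed steady-state velocity equation.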

Gla1 = Gla1 counter screen; format: biochemical; details: read-out: Gla1 IC50; n = 40
[9] = test system: hemi-methylated hairpin oligonucleotide; assay: DNA binding assay
Summary of the method: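 Differential scanning fluorimetry on hemi-methylated hairpin oligonucleotide (200 nM) with 100 μM compound or DMSO. Ramp 25–95 °C at 1 °C min⁻¹, fluorescence read after each step. n = 2 biologically independent experiments, two technical replicates each.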

[10] = Compound stability in media without or with cells; format: physicochemical; details: 1,000 nM, media without or with MV4–11 cells, 37 °C
Summary of the method: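 MV4–11 cells, or media alone, plated 24 h before adding compound (100 or 1000 nM) and incubated at 37 °C. Remaining compound was quantified by LC-MS/MS.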

DNMT1 [11] = molecular target: T1, DNMT1; assay: Radioactive SPA, DNMT1, 40-mer hemi-methylated DNA; format: biochemical; details: read-out: DNMT1 IC50
[12] = test system: bacterial M.SssI CpG DNMT; details: cited from earlier work
Mouse pharmacokinetics = format: in vivo; details: mice
Summary of the method: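 Naive mice, 3 per group, each given a single dose: 2 mg kg⁻¹ i.v. (male CD-1), 2 mg kg⁻¹ s.c. (male C57/BL6) or 30 mg kg⁻¹ s.c. (female Nu/Nu). Composite blood samples were taken over 24 h and measured by HPLC–MS/MS. Parameters came from noncompartmental analysis of mean blood concentration–time profiles; AUC by linear trapezoidal rule.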

[13] = molecular target: other methyltransferases (n = 34); assay: Methyltransferase selectivity panel; format: biochemical; details: read-out: IC50 values, methyltransferase panel
Summary of the method: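 Methyltransferase panel run at Reaction Biology with HotSpot technology in IC50 format (10-point, threefold serial dilution).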

SKM-1 tumors = assay: Pharmacodynamics in SKM-1 tumors; format: in vivo, mouse; details: SKM-1, 45 mg kg^−1, 8 d of dosing
Summary of the method: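 SKM-1 subcutaneous xenografts in NOD-scid mice, 3 per group (24 total). Compound given s.c. twice daily in 10% captisol (pH 4.5–5) at 10 ml kg⁻¹. Tumors and blood collected 6 h after the last dose on day 8.5. Tumors assayed for global 5-methylcytosine; blood drug levels by HPLC–MS/MS after acetonitrile precipitation.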

[14] = mouse, in vivo, sc
Murine DNMT1 (731–1602) = Murine DNMT1 (731–1602) (Mus musculus, UniProt P13864); assay: Investigation of covalent adduct; format: binding; details: 25 μM, 20 h, hemi-methylated DNA
Summary of the method: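 Murine DNMT1 (731–1602, 5.6 μM) incubated 20 h with 14-mer hemi-methylated DNA duplex (25 μM), with or without compound (25 μM). Buffer: 20 mM Tris pH 7.5, 50 mM NaCl, 5 mM DTT, 20% glycerol, 2.5% DMSO. Aliquots diluted fivefold in 0.05% TFA/0.1% formic acid; 20 pmol protein analysed by intact-mass TOF LC–MS for adducts.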

kinases (n = 369) = assay: Kinase selectivity panel; format: biochemical; details: read-out: IC50 values, kinase panel, panel tested at 10 μM
Summary of the method: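 Kinase panel run at Reaction Biology with HotSpot technology, compound at a single concentration of 10 μM. PIM1, PKD2/PRKD2 and DYRK2 were run in IC50 format (10-point, threefold serial dilution).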

DNMT1 in HepG2 cells = DNMT1 in HepG2 cells (Homo sapiens, UniProt P26358); assay: Cellular thermal shift assay; format: cell-based; details: HepG2, 90 min
DNMT1 (729-1600) = DNMT1 (729-1600) (human, UniProt P26358 729-1600); assay: X-ray crystallography
Sequence of DNMT1 (729-1600) (P26358 729-1600): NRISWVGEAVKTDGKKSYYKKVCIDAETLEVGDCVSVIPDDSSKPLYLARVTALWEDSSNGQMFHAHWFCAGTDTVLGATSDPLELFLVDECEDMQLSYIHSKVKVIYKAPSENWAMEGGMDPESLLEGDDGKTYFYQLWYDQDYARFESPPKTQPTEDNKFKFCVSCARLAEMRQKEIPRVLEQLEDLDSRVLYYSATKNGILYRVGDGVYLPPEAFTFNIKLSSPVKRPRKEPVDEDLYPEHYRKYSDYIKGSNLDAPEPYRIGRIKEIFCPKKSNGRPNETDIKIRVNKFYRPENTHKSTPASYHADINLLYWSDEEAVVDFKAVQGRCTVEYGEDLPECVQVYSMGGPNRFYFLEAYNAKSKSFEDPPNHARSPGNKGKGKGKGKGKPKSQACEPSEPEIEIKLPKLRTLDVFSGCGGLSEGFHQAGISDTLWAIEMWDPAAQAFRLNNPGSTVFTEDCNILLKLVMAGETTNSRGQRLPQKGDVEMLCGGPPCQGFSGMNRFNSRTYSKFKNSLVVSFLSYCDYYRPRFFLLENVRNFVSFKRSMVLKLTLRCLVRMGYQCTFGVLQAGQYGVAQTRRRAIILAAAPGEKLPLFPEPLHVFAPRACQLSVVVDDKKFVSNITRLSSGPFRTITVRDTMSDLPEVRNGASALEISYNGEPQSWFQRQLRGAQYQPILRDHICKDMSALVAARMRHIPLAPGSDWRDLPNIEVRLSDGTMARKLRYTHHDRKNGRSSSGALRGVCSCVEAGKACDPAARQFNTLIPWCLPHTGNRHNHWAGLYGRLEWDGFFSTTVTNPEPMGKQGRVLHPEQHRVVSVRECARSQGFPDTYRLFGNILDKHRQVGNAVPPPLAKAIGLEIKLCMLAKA

T1 sequence (P26358 whole entry): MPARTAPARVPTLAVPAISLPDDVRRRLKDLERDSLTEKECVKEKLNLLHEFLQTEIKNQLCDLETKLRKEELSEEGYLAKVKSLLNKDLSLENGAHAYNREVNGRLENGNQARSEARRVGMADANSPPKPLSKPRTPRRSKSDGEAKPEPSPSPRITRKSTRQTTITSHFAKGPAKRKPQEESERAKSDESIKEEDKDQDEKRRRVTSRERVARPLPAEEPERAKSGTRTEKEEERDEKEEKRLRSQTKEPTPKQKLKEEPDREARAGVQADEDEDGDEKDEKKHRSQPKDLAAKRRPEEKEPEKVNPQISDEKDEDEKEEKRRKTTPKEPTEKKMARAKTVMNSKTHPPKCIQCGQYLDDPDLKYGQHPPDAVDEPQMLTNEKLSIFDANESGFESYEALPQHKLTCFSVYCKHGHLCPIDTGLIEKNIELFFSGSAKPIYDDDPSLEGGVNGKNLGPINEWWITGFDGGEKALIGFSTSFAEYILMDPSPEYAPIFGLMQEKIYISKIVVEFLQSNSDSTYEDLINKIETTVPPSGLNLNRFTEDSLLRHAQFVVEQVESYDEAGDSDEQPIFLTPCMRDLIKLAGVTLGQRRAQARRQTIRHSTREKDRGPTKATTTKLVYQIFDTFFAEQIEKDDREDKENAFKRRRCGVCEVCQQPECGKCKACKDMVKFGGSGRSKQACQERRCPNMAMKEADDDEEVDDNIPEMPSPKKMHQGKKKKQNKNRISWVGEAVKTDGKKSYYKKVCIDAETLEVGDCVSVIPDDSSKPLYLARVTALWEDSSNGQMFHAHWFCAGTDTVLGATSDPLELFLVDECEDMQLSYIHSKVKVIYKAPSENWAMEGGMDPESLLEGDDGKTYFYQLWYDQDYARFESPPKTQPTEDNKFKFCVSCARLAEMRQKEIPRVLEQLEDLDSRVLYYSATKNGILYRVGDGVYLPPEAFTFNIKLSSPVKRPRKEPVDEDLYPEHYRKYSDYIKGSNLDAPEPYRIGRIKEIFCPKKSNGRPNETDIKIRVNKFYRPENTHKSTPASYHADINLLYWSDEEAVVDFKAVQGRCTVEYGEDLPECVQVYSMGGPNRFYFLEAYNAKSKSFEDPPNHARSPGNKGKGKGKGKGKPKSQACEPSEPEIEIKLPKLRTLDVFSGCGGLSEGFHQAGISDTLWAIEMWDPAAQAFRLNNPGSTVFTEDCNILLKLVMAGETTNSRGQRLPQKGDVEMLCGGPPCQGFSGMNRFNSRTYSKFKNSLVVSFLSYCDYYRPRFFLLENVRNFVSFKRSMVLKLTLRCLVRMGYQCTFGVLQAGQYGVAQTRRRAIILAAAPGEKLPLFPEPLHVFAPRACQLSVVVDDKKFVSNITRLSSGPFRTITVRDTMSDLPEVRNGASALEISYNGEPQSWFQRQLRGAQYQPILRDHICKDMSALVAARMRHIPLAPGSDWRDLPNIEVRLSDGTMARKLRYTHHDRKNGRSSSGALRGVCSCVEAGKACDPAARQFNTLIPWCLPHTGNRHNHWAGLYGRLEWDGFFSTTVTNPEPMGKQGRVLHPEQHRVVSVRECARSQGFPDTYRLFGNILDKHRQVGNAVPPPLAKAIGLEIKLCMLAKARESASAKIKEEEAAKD
Sequence of DNMT1 in HepG2 cells (P26358 whole entry): as above
Sequence of Murine DNMT1 (731–1602) (P13864 731-1602): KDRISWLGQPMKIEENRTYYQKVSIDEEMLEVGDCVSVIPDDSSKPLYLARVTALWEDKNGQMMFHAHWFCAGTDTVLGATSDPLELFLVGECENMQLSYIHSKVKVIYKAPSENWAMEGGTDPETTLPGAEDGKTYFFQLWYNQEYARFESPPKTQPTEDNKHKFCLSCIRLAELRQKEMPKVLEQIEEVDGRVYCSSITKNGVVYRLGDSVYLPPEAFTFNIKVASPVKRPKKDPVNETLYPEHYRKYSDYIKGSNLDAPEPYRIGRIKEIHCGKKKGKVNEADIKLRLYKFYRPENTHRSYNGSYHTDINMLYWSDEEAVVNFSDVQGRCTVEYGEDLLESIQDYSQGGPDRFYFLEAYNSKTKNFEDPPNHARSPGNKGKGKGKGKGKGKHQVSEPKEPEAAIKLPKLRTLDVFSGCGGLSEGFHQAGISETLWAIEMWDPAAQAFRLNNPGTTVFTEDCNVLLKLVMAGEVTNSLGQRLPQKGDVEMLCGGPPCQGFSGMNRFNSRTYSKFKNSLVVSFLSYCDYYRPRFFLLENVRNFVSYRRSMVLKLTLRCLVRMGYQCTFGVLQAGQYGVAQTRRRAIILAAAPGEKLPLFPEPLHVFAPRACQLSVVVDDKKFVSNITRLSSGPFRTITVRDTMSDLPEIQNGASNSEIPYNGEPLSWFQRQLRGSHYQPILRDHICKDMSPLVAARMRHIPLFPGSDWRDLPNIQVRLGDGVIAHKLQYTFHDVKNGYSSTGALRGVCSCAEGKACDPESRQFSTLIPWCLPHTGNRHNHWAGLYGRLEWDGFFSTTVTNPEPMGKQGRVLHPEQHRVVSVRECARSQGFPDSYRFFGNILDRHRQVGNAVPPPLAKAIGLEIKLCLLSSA

Question: With `Nc1ncnc2c1ncn2[C@@H]1O[C@H](CSCC[C@H](N)C(=O)O)[C@@H](O)[C@H]1O` [SAH, S-adenosyl-L-homocysteine, reference compound] as the molecule, how does the “reduction in inhibition of H1507Y mutant versus wild-type DNMT1” value (H1507Y mutant DNMT1) read?
Answer: Its value is “not observed”.

Question: What does the source list for `Nc1ncn([C@H]2C[C@H](O)[C@@H](CO)O2)c(=O)n1` [DAC, decitabine, reference compound]?
Answer: cell lines with negative growth–death index (GDI) ([1]; day 6): 80%; concentration above which DNA hypomethylation and gene activation diminish (MV4–11 cells [2]): above 350 nM; tumor growth inhibition relative to vehicle (SKM-1 xenograft; SKM-1, intraperitoneal three times weekly, not statistically significant): 18%; neutrophils, red blood cells, platelets ([3]; day 28, DAC intraperitoneal three times weekly): statistically significant decreases; tumor growth inhibition relative to vehicle (MV4–11 xenograft; MV4–11, intraperitoneal three times weekly, not statistically significant): 57%; survival benefit over vehicle [4]: 13 days; lowest dose with accumulation of γH2AX (DNA damage) [5]: 16 nM; onset of cell death (negative GDI) (MV4–11 cells [6]; MV4–11): 2 days

Question: With `Cc1cc(Nc2ccc(NC(=O)c3ccc(Nc4ccnc5ccccc45)cc3)cc2)nc(N)n1` [SGI-1027] as the molecule, how does the “activity against DNMT1” value (DNMT1 [7]) read?
Answer: Its value is “low μM activity”.

Question: And the “activity against DNMT3A” value (DNMT3A)?
Answer: The value was “low μM activity”.

Question: And the cell growth (MV4–11 cells [6]; MV4–11, day 6)?
Answer: The cell growth was “inhibited cell growth”.

Question: What does the source list for `CCc1c(C#N)c(SC(C(N)=O)c2ccccc2)nc(N(C)C)c1C#N` (stereo not drawn) [GSK3484862]?
Answer: reversibility of DNMT1 inhibition (DNMT1 [8]): rapidly reversible inhibition; IC50 (Gla1): > 50000 nM; nonspecific DNA binding ([9]; 100 μM compound): did not bind DNA nonspecifically; Tm of hemi-methylated hairpin oligonucleotide ([9]; with DMSO or 100 μM compound): 77.5 °C; chemical stability [10]: chemically stable

Question: For `CCc1c(C#N)c(SCc2ccc(N(C)S(C)(=O)=O)cc2)nc(N(C)CCNC)c1C#N` [GSK3830052], which IC50 (DNMT1 [11]) is on record?
Answer: Its IC50 is 110 ± 20 nM.

Question: For `O=C(O)C(Cc1c[nH]c2ccccc12)N1C(=O)c2ccccc2C1=O` (stereo not drawn) [RG-108], which IC50 [12] is on record?
Answer: Its IC50 is 12 nM.

Question: With `CCc1c(C#N)c(SC(C(N)=O)c2ccccc2)nc(N2CCC(N)CC2)c1C#N` (stereo not drawn) [GSK3685032] as the molecule, how does the blood half-life (Mouse pharmacokinetics) read?
Answer: Its blood half-life is > 1.8 h.

Question: What about the clearance (Mouse pharmacokinetics) of the same molecule?
Answer: The clearance was “low clearance”.

Question: What about the volume of distribution (Mouse pharmacokinetics) of the same molecule?
Answer: The volume of distribution was “moderate volume of distribution”.

Question: What about the IC50 ([1]; read-out: median growth IC50 (gIC50), day 6, median of panel) of the same molecule?
Answer: The IC50 was 640 nM.

Question: What about the “additional loss of global DNA methylation versus DAC” value (MV4–11 cells [2]) of the same molecule?
Answer: Its value is 13%.

Question: What about the “maximal response, loss of global DNA methylation” value (MV4–11 cells [2]) of the same molecule?
Answer: Its value is 83%.

Question: And the “dose giving clear tumor regression” value (SKM-1 xenograft; SKM-1, subcutaneous twice daily)?
Answer: The value was ≥ 30 mg/kg.

Question: What about the “animals maintaining tumor volumes ≤200 mm^3 while off drug” value (SKM-1 xenograft; SKM-1, ≥30 mg kg^−1, 4-week observation after dosing) of the same molecule?
Answer: Its value is ≥ 60%.

Question: What about the “neutrophils, red blood cells, platelets” value ([3]; day 28, 1 or 5 mg kg^−1) of the same molecule?
Answer: Its value is “no statistically significant changes”.

Question: What about the “reduction in inhibition of H1507Y mutant versus wild-type DNMT1” value (H1507Y mutant DNMT1) of the same molecule?
Answer: Its value is > 350 fold.

Question: And the “dose giving clear tumor regression” value (MV4–11 xenograft; MV4–11, subcutaneous twice daily)?
Answer: The value was ≥ 30 mg/kg.

Question: What about the “animals maintaining tumor volumes ≤200 mm^3 while off drug” value (MV4–11 xenograft; MV4–11, ≥30 mg kg^−1, 4-week observation after dosing) of the same molecule?
Answer: Its value is ≥ 60%.

Question: What about the IC50 [13] of the same molecule?
Answer: The IC50 was > 10000 nM.

Question: And the “maximal loss of DNA methylation in tumors” value (SKM-1 tumors)?
Answer: Its value is 46%.

Question: And the “mice surviving nearly 7 weeks after dosing ended” value [4]?
Answer: The value was 50%.

Question: And the “survival benefit over vehicle” value [4]?
Answer: Its value is > 43 days.

Question: And the well tolerated dose [14]?
Answer: Its well tolerated dose is “at least 45 mg kg^−1”.

Question: What about the “covalent binding to DNMT1” value (Murine DNMT1 (731–1602)) of the same molecule?
Answer: Its value is “noncovalent”.

Question: What about the “effects on DNMT3A, DNMT3B or γH2AX” value [5] of the same molecule?
Answer: Its value is “no immediate effects”.

Question: What about the IC50 (kinases (n = 369)) of the same molecule?
Answer: The IC50 was > 10000 nM.

Question: What about the “onset of growth inhibition” value (MV4–11 cells [6]; AML lines, 6 d time course) of the same molecule?
Answer: The value was ≥ 3 days.

Question: And the “cellular target engagement (DNMT1 thermal stabilization)” value (DNMT1 in HepG2 cells)?
Answer: Its value is “stabilization of DNMT1”.

B1: 12-bp hemi-methylated DNA with zebularine (dsDNA)
DNA 1: GAGGCCGCCTGC
DNA 2: GCAGGCGGCCTC
modifications: strand 1 C6 = 5-methylcytosine (M); strand 2 C6 = zebularine (Z, in place of target cytidine)
Question: Does B1 bind (DNMT1 (729-1600))?
Answer: Result: binds
